Active and inactive are the calls of the source. The calls are words filed in the database; no cut-off is given here.
What was measured:
[1] = test system: Coxsackievirus A24; test: Inhibition of Coxsackievirus A24 RNA polymerase 3D-POL assessed as reduction in uridylylated VPg level at 25 uM after 60 mins by SDS-PAGE analysis
How it was run: (§1)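 Purified CVA24 3Dpol (1–2 µg) incubated at 30°C with 1 µg synthetic VPg, 0.5 µg polyA template, 10 µM UTP plus α-32P-UTP, and 0.5 mM Mn(II) acetate in 50 mM HEPES pH 7.5, 8% glycerol. Compounds were diluted from DMSO stocks in that buffer first. Reactions were stopped on ice, run on 16% urea Tris-Tricine SDS-PAGE, and VPgpU and VPgpolyU were phosphorimaged relative to DMSO or buffer controls.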

[2] = test system: Coxsackievirus A24; test: Inhibition of Coxsackievirus A24 RNA polymerase 3D-POL assessed as reduction in VPgpolyU level at 25 uM after 60 mins by SDS-PAGE analysis; how it was run: as §1
[3] = Lipophilicity, log P of the compound; format: physicochemical; details: octanol/water
[4] = test system: Dengue virus; test: Inhibition of Dengue virus RNA polymerase NS5 assessed as reduction in polyU formation at 20 uM by SDS-PAGE analysis
[5] = test system: Coxsackievirus A24; test: Inhibition of Coxsackievirus A24 RNA polymerase 3D-POL assessed as reduction in uridylylated VPg level at 10 uM by SDS-PAGE analysis; how it was run: as §1
[6] = test system: Dengue virus; test: Inhibition of Dengue virus RNA polymerase NS5 assessed as reduction in polyU formation at 10 uM by SDS-PAGE analysis
[7] = test system: Coxsackievirus A24; test: Inhibition of Coxsackievirus A24 RNA polymerase 3D-POL assessed as reduction in VPgpolyU level at 10 uM by SDS-PAGE analysis; how it was run: as §1
[8] = test system: Coxsackievirus A24; test: Inhibition of Coxsackievirus A24 RNA polymerase 3D-POL assessed as reduction in uridylylated VPg level at 20 uM by SDS-PAGE analysis; how it was run: as §1
[9] = test system: Coxsackievirus A24; test: Inhibition of Coxsackievirus A24 RNA polymerase 3D-POL assessed as reduction in VPgpolyU level at 20 uM by SDS-PAGE analysis; how it was run: as §1

Structure (SMILES)	inhibition [1]	inhibition [2]	logP [3]	further results
COC(=O)c1cc(=O)c2cc(NC(=O)c3ccc(OC(F)(F)F)cc3)ccc2[nH]1	inactive	inactive	2.78	–
O=C(Nc1ccc(OC(F)(F)F)cc1)N1CCN(c2ncccn2)CC1	inactive	inactive	2.96	–
O=C1c2ccccc2S(=O)(=O)N1CCS(=O)(=O)c1ccc(Cl)cc1Cl	inactive	inactive	2.69	–
O=C(Nc1ccc2oc3ncccc3c(=O)c2c1)c1ccc([N+](=O)[O-])cc1	inactive	inactive	3.5	–
Cn1c(=O)oc2cc(S(=O)(=O)Nc3ccccc3NC(=O)c3ccc(C(C)(C)C)cc3)ccc21	–	–	4.54	inhibition [4]: inactive
COC(=O)Nc1nc2cc(-c3nnc(O)c4ccccc34)ccc2[nH]1	inactive	inactive	2.53	–
Cc1c(S(=O)(=O)N2CCN(C3c4ccccc4-c4ccccc43)CC2)cnn1-c1ccccc1	inactive	inactive	4.13	–
CC(C)COc1ccc(NS(=O)(=O)c2ccc3c(c2)oc(=O)n3C)cc1Cl	–	–	3.77	–
C/C(=N/Nc1nnc(-c2ccccc2)c(-c2ccccc2)n1)c1ccco1	inactive	inactive	4.36	–
O=C(NCc1nc2ccccc2s1)c1cc(F)cc2c1OCOC2	inactive	inactive	3.12	–
CC1=C(C(=O)N[n+]2cnc3cccc(F)c3c2N)Sc2ccccc2N1	inactive	inactive	-0.39	–
O=c1[nH]c2ccc(S(=O)(=O)Nc3cccc(F)c3)cc2o1	–	–	2.06	inhibition [5]: Active; inhibition [6]: inactive; inhibition [7]: Active
Cn1c(=O)oc2cc(S(=O)(=O)Nc3ccccc3Sc3ccccc3)ccc21	–	–	3.91	–
COc1ccc(-c2nc3cc4c(cc3o2)Oc2ccccc2N4)cc1	inactive	inactive	5.09	–
c1ccc2c(c1)Nc1nc3ccccc3nc1O2	inactive	inactive	3.46	–
O=S(=O)(NCc1cc(F)cc2c1OCOC2)c1cccc2nonc12	inactive	inactive	2.2	–
N#Cc1ccc(N2CCN(S(=O)(=O)c3cccc4nonc34)CC2)cc1	inactive	inactive	2.51	–
O=C1/C(=C/c2ccc3c(c2)OCO3)CCC/C1=C\c1ccc2c(c1)OCO2	inactive	inactive	4.75	–

Structure (SMILES)	inhibition [1]	inhibition [2]	logP [3]	further results
Cc1noc(C)c1-c1nc(CN2C(=O)c3ccccc3S2(=O)=O)no1	inactive	inactive	0.51	–
O=S(=O)(NNc1cnc2ccccc2n1)c1ccccc1C(F)(F)F	inactive	inactive	3.23	–
Cn1c(=O)oc2cc(S(=O)(=O)Nc3cccc4cccnc34)ccc21	–	–	1.94	–
Cn1c(=O)oc2cc(S(=O)(=O)Nc3ccccc3Oc3ccccc3Cl)ccc21	–	–	4.32	–
CCN(c1ccccc1)S(=O)(=O)c1ccc2[nH]c(=O)oc2c1	–	–	3	inhibition [8]: Active; inhibition [9]: Active; inhibition [4]: inactive
O=C(NNc1cc(C(F)(F)F)nc2ccccc12)Nc1cccc(Cl)c1	inactive	inactive	5.14	–
Cc1nc(-c2cnccn2)sc1C(=O)N1CCN(C2c3ccccc3-c3ccccc32)CC1	inactive	inactive	3.86	–
c1ccc2c(c1)c1ccccc1c1nn3nnnc3nc21	inactive	inactive	3.16	–
CCOc1ccc(Oc2ccc(NS(=O)(=O)c3ccc4c(c3)oc(=O)n4C)cc2)cc1	–	–	4.17	–
O=C(CSc1nc2ccccc2o1)N1c2ccccc2Sc2ccccc21	inactive	inactive	6.09	–
O=C1c2ccccc2S(=O)(=O)N1C[C@@H]1CC(c2ccccc2Cl)=NO1	inactive	inactive	2.71	–
O=S(=O)(NC1CCCc2ccccc21)c1cccc2nonc12 (configuration not stated)	inactive	inactive	3.28	–
O=C(Nc1ccccc1)Nc1ccc(Oc2cccc(C(F)(F)F)c2)nc1	inactive	inactive	5.04	–
N#Cc1ccc(S(=O)(=O)N2CCNC(=O)[C@H]2CC(=O)Nc2cc(Cl)ccc2Cl)cc1	inactive	inactive	3.54	–
O=S(=O)(c1ccccc1)N1CCN(C2c3ccccc3-c3ccccc32)CC1	inactive	inactive	4.26	–
C[C@@H](CS(=O)(=O)Nc1ccc2c(c1)oc(=O)n2C)c1ccccc1	–	–	3.06	–
Cn1c(=O)oc2cc(S(=O)(=O)N(CCC(N)=O)c3ccccc3)ccc21	–	–	1.23	–
